The subject of assay [1] is Enterococcus faecalis. Nature of the assay: Minimum inhibitory concentration against Enterococcus faecalis UC9217. Format: functional. The essentials:
(§1)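 Broth microdilution MIC following the NCCLS M7-A4 approved standard for dilution susceptibility testing of aerobically growing bacteria. The method is taken as accurate to within one dilution.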

The subject of assay [2] is Staphylococcus aureus. Nature of the assay: Minimum inhibitory concentration against methicillin, ciprofloxacin, rifampin, imipenem-resistant Staphylococcus aureus UC12673. Format: functional. The essentials:
(§2)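 MIC determined by standard broth microdilution following the NCCLS M7-A4 approved standard for dilution susceptibility testing of aerobically growing bacteria.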

For assay [3], the system named is Streptococcus pneumoniae. Nature of the assay: Minimum inhibitory concentration against penicillin-susceptible Streptococcus pneumoniae UC9912. Format: functional. In outline:
as §1

In assay [4] the test system is Staphylococcus aureus. The experiment in a line: Minimum inhibitory concentration against methicillin-susceptible Staphylococcus aureus UC9213. Format: functional. In outline:
as §2

In assay [5] the test system is Staphylococcus epidermidis. The experiment in a line: Minimum inhibitory concentration against methicillin-resistant Staphylococcus epidermidis UC12084.
For assay [6], the system named is Haemophilus influenzae. The experiment in a line: Minimum inhibitory concentration against ampicillin-reisitant Haemophilus influenzae UC30063. Format: functional. In outline:
as §1

In assay [7] the test system is Escherichia coli. Nature of the assay: Minimum inhibitory concentration against Escherichia coli UC6674. Format: functional. The essentials:
as §1

Assay [8] relates to Staphylococcus epidermidis. Nature of the assay: Minimum inhibitory concentration against methicillin-resistant Staphylococcus epidermidis UC12084; Range is from 1-2 ug/mL.
Assay [9] has as its system Enterococcus faecalis. Nature of the assay: Minimum inhibitory concentration against Enterococcus faecalis UC9217; Range is from 2-4 ug/mL. It counts as functional. The essentials: as §1
Assay [10] relates to Haemophilus influenzae. Nature of the assay: Minimum inhibitory concentration against ampicillin-reisitant Haemophilus influenzae UC30063; Range is 8-16 ug/mL. It counts as functional. In outline: as §2
The test system of assay [11] is Staphylococcus epidermidis. The experiment in a line: Minimum inhibitory concentration against methicillin-resistant Staphylococcus epidermidis UC12084; Range is 0.5-1 ug/mL.
The subject of assay [12] is Staphylococcus aureus. The experiment in a line: Minimum inhibitory concentration against methicillin-susceptible Staphylococcus aureus UC9213; Range is 2-4 ug/mL. Format: functional. In outline:
as §2

In assay [13] the test system is Moraxella catarrhalis. Nature of the assay: Minimum inhibitory concentration Moraxella catarrhalis. It counts as functional. The essentials: as §1
Setting [14] is: Streptococcus pneumoniae, read-out: MIC.
[15] abbreviates: Haemophilus influenzae, read-out: MIC.

Values after ≈ are worked out from the molar mass of the structure shown.

For the compound `CC(=O)NC[C@H]1CN(c2cc(F)c(N3C[C@@H]4[C@H](C3)[C@H]4NS(C)(=O)=O)c(F)c2)C(=O)O1`, the MIC came to 2 µg/mL (≈ 4.5 µM) in assay [1]; 4 µg/mL (≈ 9 µM) in assay [2]; 1 µg/mL (≈ 2.25 µM) in assay [3] (setting [14]); 4 µg/mL (≈ 9 µM) in assay [4]; 1 µg/mL (≈ 2.25 µM) in assay [5]; 32 µg/mL (≈ 72 µM) in assay [6] (setting [15]). Besides, in assay [7], the MIC is above 64 µg/mL.

For the compound `CC(=O)NC[C@H]1CN(c2cc(F)c(N3C[C@@H]4[C@H](C3)[C@H]4NC(=O)CO)c(F)c2)C(=O)O1`, the MIC in [1] was 8 µg/mL (≈ 18.8 µM); in assay [2] it was 16 µg/mL (≈ 37.7 µM); in assay [3] (setting [14]) it was 2 µg/mL (≈ 4.71 µM); in assay [4] it was 16 µg/mL (≈ 37.7 µM); in [5], 4 µg/mL (≈ 9.42 µM); in assay [6] (setting [15]) it was 64 µg/mL (≈ 151 µM). Further, the MIC in assay [7] was above 64 µg/mL.

As to `CC(=O)NC[C@H]1CN(c2ccc(N3C[C@@H]4[C@H](C3)[C@H]4C(=O)O)c(F)c2)C(=O)O1`, the MIC in [1] came to 4 µg/mL (≈ 10.6 µM); in [2], 4 µg/mL (≈ 10.6 µM); in assay [3] (setting [14]), 4 µg/mL (≈ 10.6 µM); in [4], 8 µg/mL (≈ 21.2 µM); in assay [5], 2 µg/mL (≈ 5.3 µM); in [6] (setting [15]) it was 16 µg/mL (≈ 42.4 µM). In assay [7], this compound yielded an MIC above 64 µg/mL.

In the case of `CC(=O)NC[C@H]1CN(c2cc(F)c(N3C[C@@H]4[C@H](C3)[C@H]4C(N)=O)c(F)c2)C(=O)O1`, the MIC was determined as 2 µg/mL (≈ 5.07 µM) in assay [1]; 4 µg/mL (≈ 10.1 µM) in [2]; 1 µg/mL (≈ 2.54 µM) in assay [3] (setting [14]); 4 µg/mL (≈ 10.1 µM) in assay [4]; 2 µg/mL (≈ 5.07 µM) in assay [5]; 32 µg/mL (≈ 81.1 µM) in assay [6] (setting [15]). Besides, the MIC in assay [7] was above 64 µg/mL.

For the compound `CC(=O)NC[C@H]1CN(c2cc(F)c(N3C[C@@H]4[C@H](C3)[C@H]4NC(C)=O)c(F)c2)C(=O)O1`, the MIC was 2 µg/mL (≈ 4.9 µM) in assay [8]; 4 µg/mL (≈ 9.79 µM) in assay [2]; 4 µg/mL (≈ 9.79 µM) in [9]; 1 µg/mL (≈ 2.45 µM) in [3] (setting [14]); 4 µg/mL (≈ 9.79 µM) in [4]; 64 µg/mL (≈ 157 µM) in [6] (setting [15]). The compound further had an MIC in assay [7] above 64 µg/mL.

For `CC(=O)NC[C@H]1CN(c2ccc(N3C[C@H]4C[C@H]4C3)c(F)c2)C(=O)O1`, the MIC was 2 µg/mL (≈ 6 µM) in [1]; 2 µg/mL (≈ 6 µM) in assay [2]; 1 µg/mL (≈ 3 µM) in assay [3] (setting [14]); 2 µg/mL (≈ 6 µM) in assay [4]; 1 µg/mL (≈ 3 µM) in assay [5]; 32 µg/mL (≈ 96 µM) in assay [6] (setting [15]). The MIC in assay [7] is above 64 µg/mL.

For `CC(=O)NC[C@H]1CN(c2cc(F)c(N3C[C@H]4C[C@H]4C3)c(F)c2)C(=O)O1`, the MIC worked out at 2 µg/mL (≈ 5.69 µM) in assay [1]; 2 µg/mL (≈ 5.69 µM) in assay [2]; 0.5 µg/mL (≈ 1.42 µM) in assay [3] (setting [14]); 2 µg/mL (≈ 5.69 µM) in assay [4]; 1 µg/mL (≈ 2.85 µM) in [5]; 64 µg/mL (≈ 182 µM) in assay [6] (setting [15]). This compound had an MIC in assay [7] above 64 µg/mL.

Take `O=C(NC[C@H]1CN(c2cc(F)c(N3C[C@@H]4[C@H](C3)[C@H]4C(=O)O)c(F)c2)C(=O)O1)C(F)F`: the MIC in assay [1] was 0.5 µg/mL (≈ 1.16 µM); in assay [2] it was 0.5 µg/mL (≈ 1.16 µM); in assay [3] (setting [14]), 1 µg/mL (≈ 2.32 µM); in [4], 1 µg/mL (≈ 2.32 µM); in assay [5], 0.5 µg/mL (≈ 1.16 µM); in assay [6] (setting [15]), 4 µg/mL (≈ 9.27 µM).

For `CC(=O)NC[C@H]1CN(c2cc(F)c(N3C[C@@H]4[C@H](C3)[C@H]4C(=O)Nc3ccc4c(c3)OCO4)c(F)c2)C(=O)O1`, the MIC in [1] is 1 µg/mL (≈ 1.94 µM); in [2], 1 µg/mL (≈ 1.94 µM); in [3] (setting [14]), 0.5 µg/mL (≈ 0.972 µM); in assay [4], 1 µg/mL (≈ 1.94 µM); in [5], 0.5 µg/mL (≈ 0.972 µM); in assay [6] (setting [15]) it was above 64 µg/mL.

As for `CC(=O)NC[C@H]1CN(c2cc(F)c(N3C[C@@H]4[C@H](C3)[C@H]4NC(=O)Nc3ccccc3)c(F)c2)C(=O)O1`, the MIC in assay [1] is 2 µg/mL (≈ 4.12 µM); in assay [2] it was 4 µg/mL (≈ 8.24 µM); in assay [3] (setting [14]), 1 µg/mL (≈ 2.06 µM); in assay [4], 8 µg/mL (≈ 16.5 µM); in assay [5], 2 µg/mL (≈ 4.12 µM); in assay [6] (setting [15]), above 64 µg/mL. In assay [7], this compound registered an MIC above 64 µg/mL.

On to `CC(=O)NC[C@H]1CN(c2ccc(N3C[C@@H]4[C@@H](N)[C@@H]4C3)c(F)c2)C(=O)O1`, for which the MIC in assay [10] came to 16 µg/mL (≈ 45.9 µM); in assay [1], 4 µg/mL (≈ 11.5 µM); in assay [2], 4 µg/mL (≈ 11.5 µM); in [3] (setting [14]), 1 µg/mL (≈ 2.87 µM); in [11], 1 µg/mL (≈ 2.87 µM); in assay [12] it was 4 µg/mL (≈ 11.5 µM). Also, the MIC in assay [7] came to 32 µg/mL (≈ 91.9 µM).

As for `CC(=O)NC[C@H]1CN(c2cc(F)c(N3C[C@@H]4[C@@H](N)[C@@H]4C3)c(F)c2)C(=O)O1` (stereo in doubt), the MIC in assay [1] was 4 µg/mL (≈ 10.9 µM); in assay [2], 4 µg/mL (≈ 10.9 µM); in assay [3], 1 µg/mL (≈ 2.73 µM); in assay [4], 8 µg/mL (≈ 21.8 µM); in [5] it was 1 µg/mL (≈ 2.73 µM); in assay [6], 32 µg/mL (≈ 87.3 µM). In [7], this compound registered an MIC above 64 µg/mL.

As to `CC(=O)NC[C@H]1CN(c2ccc(N3CCOCC3)c(F)c2)C(=O)O1` [LINEZOLID], the MIC in assay [10] was 16 µg/mL (≈ 47.4 µM); in [13], 4 µg/mL (≈ 11.9 µM); in assay [5], 1 µg/mL (≈ 2.96 µM); in assay [7], above 64 µg/mL.

For the origin of these results see ChEMBL document CHEMBL1140345, “Conformational constraint in oxazolidinone antibacterials. Synthesis and structure-activity studies of (azabicyclo[3.1.0]hexylphenyl)oxazolidinones” (2005).
